Experimental data as given in ChEMBL document CHEMBL1157095, “Antimalarial versus cytotoxic properties of dual drugs derived from 4-aminoquinolines and Mannich bases: interaction with DNA” (J Med Chem, 2010).
Activity calls are given as the source filed them. The calls are words filed in the database; no cut-off is given here.

Tests used:
[1] = target: Nucleic Acid; assay: Binding affinity to pUC18 DNA at pH 7.5 by spectrofluorimetry analysis; assay type: nucleic-acid assay
How it was run: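 A 1-10 μM drug solution was titrated at room temperature with linearized pUC18 DNA (50% AT), 0.1-50 μM base pairs final, in TE buffer with 5 mM NaCl (ionic strength 12 mM). Fluorescence used excitation at 320 nm and emission at 340-500 nm, corrected for buffer and instrument response. Kd = DNA concentration giving half-bound drug.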

[2] = system: Plasmodium falciparum; assay: Antiplasmodial activity against chloroquine-susceptible Plasmodium falciparum FCM29 infected in human erythrocytes assessed as inhibition of [3H]hypoxanthine uptake after 48 hrs; assay type: functional, organism-based
How it was run: (§1)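 Strains were cultured in A-positive human blood in RPMI 1640 with 10% human serum, 25 mM HEPES and 25 mM NaHCO3, under 10% O2/5% CO2/85% N2 at 37 °C. Microtests used 0.5% parasitemia and 1.5% hematocrit. Tritiated hypoxanthine (1 μCi/well) was added at time zero, then 48 h incubation, freeze-thaw, harvest and scintillation counting. IC50 was taken by nonlinear regression against drug-free controls.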

[3] = system: Nucleic Acid; assay: Binding affinity to polydAdT DNA containing 100% AT assessed as middle of the peak at half height melting temperature at 1 uM by spectrophotometry analysis; assay type: nucleic-acid assay
How it was run: (§2)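 Drug at 1 μM was mixed with DNA at 15 μM base pairs (15:1 bp:drug) in TE with 5 mM NaCl. Absorbance at 260 nm was recorded from 30-97 °C at 0.5 °C/min, with readings every 0.5 °C. Curves were normalized, smoothed and differentiated. Tmmax = derivative peak maximum; Tmint = middle of the integrated area; Tm1/2 = middle of the peak at half height.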

[4] = system: Plasmodium falciparum; assay: Antiplasmodial activity against chloroquine-susceptible Plasmodium falciparum K14 infected in human erythrocytes assessed as inhibition of [3H]hypoxanthine uptake after 48 hrs; assay type: functional, organism-based; how it was run: as §1
[5] = system: Plasmodium falciparum; assay: Antiplasmodial activity against chloroquine-susceptible Plasmodium falciparum FCR3 infected in human erythrocytes assessed as inhibition of [3H]hypoxanthine uptake after 48 hrs; assay type: functional, organism-based; how it was run: as §1
[6] = system: NCH89; assay: Antiproliferative activity against human carmustine-resistant NCH-89 cells assessed as BrdU incorporation after 48 hrs; assay type: functional, cell-based; conditions: NCH89, 48 h
How it was run: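 NCH89 glioblastoma cells were seeded at 7 × 10^3 cells/well in replicate wells for 24 h. Compound was then added at 0.1-100 μM. After 48 h, BrdU was added at 100 μM final, and incorporation was detected with a BrdU labeling/detection kit.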

[7] = system: Nucleic Acid; assay: Binding affinity to pUC18 DNA containing 50% AT assessed as maximum melting temperature at 1 uM by spectrophotometry analysis; assay type: nucleic-acid assay; how it was run: as §2
[8] = system: Plasmodium falciparum; assay: Antiplasmodial activity against chloroquine-susceptible Plasmodium falciparum 3D7 infected in human erythrocytes assessed as inhibition of [3H]hypoxanthine uptake after 48 hrs; assay type: functional, organism-based
How it was run: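 Culture in RPMI 1640 with 10% human serum, 25 mM HEPES, 25 mM NaHCO3, A-positive blood, 10% O2/5% CO2/85% N2, 37 C. Isotopic microtest: 0.5% parasitemia, 1.5% hematocrit, 1 μCi tritiated hypoxanthine at time zero, 48 h; freeze-thaw lysis, filter harvest, scintillation count. IC50 = 50% uptake versus drug-free control, nonlinear regression of log dose-response curves.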

[9] = system: Plasmodium falciparum; assay: Antiplasmodial activity against chloroquine-resistant Plasmodium falciparum Dd2 infected in human erythrocytes assessed as inhibition of [3H]hypoxanthine uptake after 48 hrs; assay type: functional, organism-based
How it was run: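 Ring-stage infected erythrocytes (0.5% parasitemia, 2.5% hematocrit) exposed to compounds 48 h, then radioactive hypoxanthine 24 h; radioactivity in precipitable material taken as proliferation index for IC50.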

[10] = system: Nucleic Acid; assay: Binding affinity to pUC18 DNA containing 50% AT assessed as middle of the peak at half height melting temperature at 1 uM by spectrophotometry analysis; assay type: nucleic-acid assay; how it was run: as §2
[11] = system: Nucleic Acid; assay: Binding affinity to polydAdT DNA containing 100% AT assessed as maximum melting temperature at 1 uM by spectrophotometry analysis; assay type: nucleic-acid assay; how it was run: as §2
[12] = system: MRC5; assay: Cytotoxicity against human MRC5 after 3 days; assay type: cell-based; conditions: MRC5, 72 h
How it was run: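 MRC-5SV2 cells were grown in Earle's MEM with 5% FCSi and plated at about 10^4 cells/well. After 3 days of incubation, viability was read fluorimetrically with resazurin (ex 550/em 590 nm). Growth reduction was expressed relative to untreated control wells, and CC50 was derived.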

[13] = system: Plasmodium falciparum; assay: Antiplasmodial activity against chloroquine-susceptible Plasmodium falciparum L1 infected in human erythrocytes assessed as inhibition of [3H]hypoxanthine uptake after 48 hrs; assay type: functional, organism-based; how it was run: as §1
[14] = system: Plasmodium falciparum; assay: Antiplasmodial activity against chloroquine-susceptible Plasmodium falciparum D6 infected in human erythrocytes assessed as inhibition of [3H]hypoxanthine uptake after 48 hrs; assay type: functional, organism-based; how it was run: as §1
[15] = system: Plasmodium falciparum; assay: Antiplasmodial activity against chloroquine-susceptible Plasmodium falciparum PA infected in human erythrocytes assessed as inhibition of [3H]hypoxanthine uptake after 48 hrs; assay type: functional, organism-based; how it was run: as §1
[16] = system: Nucleic Acid; assay: Binding affinity to pUC18 DNA containing 50% AT assessed as middle of the integrated surface melting temperature at 1 uM by spectrophotometry analysis; assay type: nucleic-acid assay; how it was run: as §2
[17] = target: Nucleic Acid; assay: Binding affinity to pUC18 DNA at pH 7.5 by UV-Vis spectrophotometry analysis; assay type: nucleic-acid assay
How it was run: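 A 10 μM drug solution was titrated at room temperature with linearized pUC18 DNA (50% AT), 0.1-50 μM base pairs final. Buffer was TE (10 mM Tris-HCl, 0.1 mM EDTA) with 5 mM NaCl, ionic strength 12 mM. UV-Vis absorption spectra were recorded at 220-380 nm. Kd = DNA concentration at which half the drug is bound.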

[18] = system: Plasmodium falciparum; assay: Antiplasmodial activity against chloroquine-susceptible Plasmodium falciparum NF54 infected in human erythrocytes assessed as inhibition of [3H]hypoxanthine uptake after 48 hrs; assay type: functional, organism-based
How it was run: (§3)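 Asynchronous ring-stage cultures in human A Rh+ erythrocytes (RPMI 1640, HEPES, NaHCO3, hypoxanthine, 0.5% Albumax II, 5% CO2, 37 C), 1% parasitemia; top final drug concentration 30 μM. After 24 h, [3H]-hypoxanthine (0.2 μCi/well) added, further 48 h incubation; plates freeze-thawed, harvested, uptake counted; IC50 calculated.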

[19] = system: Plasmodium falciparum; assay: Antiplasmodial activity against chloroquine-susceptible Plasmodium falciparum Bres infected in human erythrocytes assessed as inhibition of [3H]hypoxanthine uptake after 48 hrs; assay type: functional, organism-based; how it was run: as §1
[20] = system: Plasmodium falciparum; assay: Antiplasmodial activity against chloroquine-susceptible Plasmodium falciparum 8425 infected in human erythrocytes assessed as inhibition of [3H]hypoxanthine uptake after 48 hrs; assay type: functional, organism-based; how it was run: as §1
[21] = system: Plasmodium falciparum; assay: Antiplasmodial activity against chloroquine-susceptible Plasmodium falciparum W2 infected in human erythrocytes assessed as inhibition of [3H]hypoxanthine uptake after 48 hrs; assay type: functional, organism-based; how it was run: as §1
[22] = system: Nucleic Acid; assay: Binding affinity to polydAdT DNA containing 100% AT assessed as middle of the integrated surface melting temperature at 1 uM by spectrophotometry analysis; assay type: nucleic-acid assay; how it was run: as §2
[23] = system: Plasmodium falciparum; assay: Antiplasmodial activity against chloroquine-susceptible Plasmodium falciparum K2 infected in human erythrocytes assessed as inhibition of [3H]hypoxanthine uptake after 48 hrs; assay type: functional, organism-based; how it was run: as §1
[24] = system: Plasmodium falciparum; assay: Antiplasmodial activity against chloroquine, pyrimethamine, cycloguanil-resistant Plasmodium falciparum K1 infected in human erythrocytes assessed as inhibition of [3H]hypoxanthine uptake after 48 hrs; assay type: functional, organism-based; how it was run: as §3
[25] = system: Plasmodium falciparum; assay: Antiplasmodial activity against chloroquine-susceptible Plasmodium falciparum Voll infected in human erythrocytes assessed as inhibition of [3H]hypoxanthine uptake after 48 hrs; assay type: functional, organism-based; how it was run: as §1
[26] = system: Plasmodium berghei; assay: Antiplasmodial activity against Plasmodium berghei ANKA infected in Swiss mice (Mus musculus) assessed as reduction of parasitaemia at 10 mg/kg, intraperitoneal every day for 4 days; assay type: functional; conditions: ip, 96 h
[27] = system: Plasmodium berghei; assay: Antiplasmodial activity against Plasmodium berghei ANKA infected in Swiss mice (Mus musculus) assessed as reduction of parasitaemia at 30 mg/kg, intraperitoneally; assay type: functional, organism-based; set-up: dose 30 mg/kg
How it was run: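 Swiss mice (18-20 g) infected intravenously on day 0 with 2 × 10^6 P. berghei ANKA parasitized red cells. Compound was freshly prepared in 10% DMSO in sterile PBS and given ip, first 2 h postinfection, then on days +1-3 (4-day suppressive test). On day +4, parasitemia was counted microscopically on Giemsa-stained tail-blood films.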

[28] = system: Mus musculus; assay: Toxicity in ip dosed Swiss mouse assessed as mortality at 30 mg/kg, ip; assay type: organism-based; set-up: dose 30 mg/kg, route intraperitoneal; conditions: in vivo
How it was run: (§4)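 Peters 4-day suppressive test, P. berghei ANKA: 18-20 g mice infected iv with 2 × 10^6 parasitized red cells day 0; compounds freshly made in 10% DMSO in sterile PBS, given ip from 2 h postinfection and on days 1-3; daily dose 30 mg/kg or 50 mg/kg; deaths recorded.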

[29] = system: Mus musculus; assay: Toxicity in Plasmodium berghei ANKA-infected CD1 mice (Mus musculus) assessed as mortality at 30 mg/kg, intraperitoneally; assay type: organism-based; set-up: dose 30 mg/kg, route intraperitoneal; conditions: in vivo, ip; how it was run: as §4

SMILES | Kd [1] [nM] | Tm [3] [°C] | IC90 [4] [nM] | IC90 [5] [nM] | IC50 [6] [nM] | Tm [7] [°C] | Tm [10] [°C] | Tm [11] [°C] | IC50 [12] [nM] | IC90 [13] [nM] | IC90 [14] [nM] | IC90 [15] [nM] | Tm [16] [°C] | Kd [17] [nM] | IC90 [19] [nM] | IC90 [20] [nM] | IC90 [21] [nM] | Tm [22] [°C] | IC90 [23] [nM] | IC90 [25] [nM] | other results
CC(C)NCCNc1ccnc2cc(Cl)ccc12 | 8000 | 46.5 | 316 | 164 | 30400 | 73 | 74.5 | 46.6 | 64000 | 132 | 67.8 | 107 | 73.9 | 17500 | 218 | 59.4 | 320 | 46.5 | 285 | 135 | IC50 [2]: 239 nM; IC90 [2]: 369 nM; IC50 [4]: 171 nM; IC50 [5]: 86.1 nM; IC50 [8]: 35.2 nM; IC90 [8]: 65.6 nM; IC50 [9]: 22.6 nM; IC50 [13]: 63.2 nM; IC50 [14]: 35.6 nM; IC50 [15]: 64 nM; IC50 [18]: 8.9 nM; IC50 [19]: 129 nM; IC50 [20]: 29 nM; IC50 [21]: 169 nM; IC50 [23]: 130 nM; IC50 [24]: 47.4 nM; IC50 [25]: 63.7 nM
CCN(CC)CCCC(C)Nc1ccnc2cc(Cl)ccc12 (stereo not drawn) [CHLOROQUINE] | 9000 | 47 | 1130 | 686 | 41200 | 73.2 | 74.7 | 46.9 | 64000 | 418 | 44.4 | 483 | 73.7 | 7500 | 614 | 59.2 | 693 | 46.6 | 912 | 316 | inhibition in vivo at 10 mg/kg [26]: 98.9%
CN(C)CCC(NCCNc1ccnc2cc(Cl)ccc12)c1ccccc1 (stereo not drawn) | 8000 | 47.4 | 267 | 196 | 7300 | 74.4 | 76.5 | 46.8 | 27000 | 177 | 16.7 | 318 | 75.5 | 7000 | 310 | 16.9 | 260 | 47.1 | 247 | 144 | IC50 [2]: 244 nM; IC90 [2]: 376 nM; IC50 [4]: 129 nM; IC50 [5]: 64.4 nM; Activity [27]: Active; Activity [28]: Toxic; IC50 [8]: 8.1 nM; IC90 [8]: 14.4 nM; IC50 [9]: 25.6 nM; IC50 [13]: 61.7 nM; IC50 [14]: 12.2 nM; IC50 [15]: 161 nM; IC50 [18]: 7.1 nM; IC50 [19]: 158 nM; IC50 [20]: 8.8 nM; IC50 [21]: 99.8 nM; IC50 [23]: 87.1 nM; Activity [29]: Toxic; IC50 [24]: 61.9 nM; IC50 [25]: 65.2 nM
